Reference: ChEMBL document CHEMBL4011646, “Discovery of a Small-Molecule Inhibitor of Interleukin 15: Pharmacophore-Based Virtual Screening and Hit Optimization” (J Med Chem, 2017)

Legend:
[1] = Inhibition of recombinant human IL2R/IL2-induced mouse 32D-beta cell proliferation preincubated for 30 mins with protein followed by cell addition measured after 2.5 days by Alamar blue reduction assay
Method in brief: (§1)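 32Dβ cells (IL-2Rβ/γ) were starved 4 h without cytokine, then 1 × 10^4 cells were cultured 2.5 days with 100 pM RLI or 1.5 nM IL-2. The cytokine was preincubated 30 min with fixed or increasing compound concentrations or vehicle (culture medium, DMSO 0.1% final). Alamar blue was added for 6 h at 37 °C, with fluorescence read at ex 560/em 590 nm. Tested in triplicate; IC50 is the mean of ≥2 independent assays.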

IL15-IL15 receptor [2] = target: IL15-IL15 receptor (Homo sapiens, UniProt P40933); assay: Inhibition of IL15R/IL15 interaction in human NK92 cells assessed as reduction of IL15-induced STAT5 phosphorylation preincubated for 30 mins with IL15 followed by cell addition measured after 1 hr by AlphaScreen assay; assay type: cell-based
Chain of IL15-IL15 receptor (Homo sapiens, UniProt P40933) (P40933 whole entry): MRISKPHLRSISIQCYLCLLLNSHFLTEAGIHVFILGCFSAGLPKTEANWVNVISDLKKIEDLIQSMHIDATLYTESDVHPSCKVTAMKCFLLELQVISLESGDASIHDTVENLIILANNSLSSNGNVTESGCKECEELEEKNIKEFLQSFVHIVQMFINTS
Chain of IL15-IL15 receptor (Homo sapiens, UniProt P40933) (Q13261 whole entry, further chain): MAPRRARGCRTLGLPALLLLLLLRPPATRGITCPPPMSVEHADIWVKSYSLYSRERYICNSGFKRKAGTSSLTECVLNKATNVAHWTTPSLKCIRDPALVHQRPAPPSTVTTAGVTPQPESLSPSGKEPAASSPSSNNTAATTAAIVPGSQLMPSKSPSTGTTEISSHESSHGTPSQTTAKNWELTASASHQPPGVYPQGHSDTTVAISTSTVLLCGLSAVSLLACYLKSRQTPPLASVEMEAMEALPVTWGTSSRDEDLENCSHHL
Method in brief: (§2)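 NK-92 cells were washed and serum-starved overnight, then 2 × 10^5 cells were stimulated at 37 °C for 1 h with IL-15 (50 pM fixed) or IL-2. The cytokine had been preincubated 30 min with increasing compound concentrations or vehicle (PBS, BSA 0.1%, DMSO 0.6% final). Cells were lysed and p-Stat5 read by AlphaScreen SureFire. Duplicates, ≥3 independent experiments. Result is % reduction of the cytokine p-Stat5 response.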

[3] = Inhibition of IL2R/IL2 interaction in human NK92 cells assessed as reduction IL2-induced STAT5 phosphorylation preincubated for 30 mins with IL2 followed by cell addition measured after 1 hr by AlphaScreen assay; assay type: cell-based; method in brief: as §2
Interleukin-15 = Interleukin-15 (Homo sapiens, UniProt P40933); assay: Binding affinity to recombinant human IL-15 by SPR assay
Chain of Interleukin-15 (P40933 whole entry): as the sequence (P40933 whole entry) above
Method in brief: (§3)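 SPR on a BIAcore 3000 at 25 °C. Recombinant IL-15, RLI or IL-2 was amine-coupled to CM5 chips, and compounds were flowed over at 100 μM or at increasing concentrations (3.125–100 μM) in PBS or 1% or 5% DMSO. Binding was read as the change in RU, and Kd was derived from direct interaction.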

Interleukin-2 = Interleukin-2 (Homo sapiens, UniProt P60568); assay: Binding affinity to recombinant human IL-2 by SPR assay; method in brief: as §3
Chain of Interleukin-2 (P60568 whole entry, the tested form may be a part): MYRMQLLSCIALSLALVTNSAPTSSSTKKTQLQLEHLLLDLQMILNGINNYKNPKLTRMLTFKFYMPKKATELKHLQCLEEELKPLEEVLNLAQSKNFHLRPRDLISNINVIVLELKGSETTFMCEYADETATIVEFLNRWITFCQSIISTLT

IL15-IL15 receptor [4] = target: IL15-IL15 receptor (Homo sapiens, UniProt P40933+Q13261); assay: Inhibition of human IL-15Ralpha-sushi domain/human IL-15-induced mouse 32D-beta cell proliferation preincubated for 30 mins with protein followed by cell addition measured after 2.5 days by Alamar blue reduction assay; method in brief: as §1
Chain of IL15-IL15 receptor (Homo sapiens, UniProt P40933+Q13261) (P40933 whole entry, the tested form may be a part): as the sequence (P40933 whole entry) above
Chain of IL15-IL15 receptor (Homo sapiens, UniProt P40933+Q13261) (Q13261 whole entry, the tested form may be a part): as the sequence (Q13261 whole entry, further chain) above

CCOC(=O)c1cccc(NC(=O)CCCCCCCSc2nnc(Cc3nn(C)c(=O)c4ccccc34)n2C)c1
IC50 ([1]; Homo sapiens, read-out: IC50): 600 nM
IC50 (IL15-IL15 receptor [2]): 57 nM
IC50 [3]: 43 nM
Kd (Interleukin-15): 21800 nM
Kd (Interleukin-2): 23100 nM

CN(C(=O)CSc1nnc(Cc2nn(C)c(=O)c3ccccc23)n1C)c1ccc(Cl)cc1Cl
IC50 [1]: Not Active

Cc1ccc(NC(=O)CCCCCCCSc2nnc(Cc3nn(C)c(=O)c4ccccc34)n2C)c(Cl)c1
IC50 ([1]; Homo sapiens, read-out: IC50): 1700 nM
IC50 (IL15-IL15 receptor [2]): 76 nM
IC50 [3]: 69 nM
Kd (Interleukin-15): 24100 nM

Cn1c(Cc2nn(C)c(=O)c3ccccc23)nnc1SCCCCCCCC(=O)Nc1ccc(Cl)cc1
IC50 ([1]; Homo sapiens, read-out: IC50): 800 nM

CN(C(=O)CCCCCCCSc1nnc(Cc2nn(C)c(=O)c3ccccc23)n1C)c1ccc(Cl)cc1Cl
IC50 ([1]; Homo sapiens, read-out: IC50): 8400 nM

CC(C)COc1ccc(NC(=O)CCCCCCCSc2nnc(Cc3nn(C)c(=O)c4ccccc34)n2C)cc1
IC50 ([1]; Homo sapiens, read-out: IC50): 3000 nM
IC50 (IL15-IL15 receptor [2]): 55 nM
IC50 [3]: 58 nM
Kd (Interleukin-15): 25000 nM

Cn1c(Cc2nn(C)c(=O)c3ccccc23)nnc1SCC(=O)Nc1ccc(F)cc1F
IC50 (IL15-IL15 receptor [4]): Not Active

Cn1c(Cc2nn(C)c(=O)c3ccccc23)nnc1SCCCCCCCCCC(=O)Nc1ccc(Cl)cc1Cl
IC50 ([1]; Homo sapiens, read-out: IC50): 1600 nM

Cn1c(Cc2nn(C)c(=O)c3ccccc23)nnc1SCc1cn(CCCCC(=O)Nc2ccc(Cl)cc2Cl)nn1
IC50 ([1]; Homo sapiens, read-out: IC50): > 30000 nM

Cn1c(Cc2nn(C)c(=O)c3ccccc23)nnc1SCC(=O)Nc1ccc(Cl)cc1Cl
IC50 ([1]; Homo sapiens, read-out: IC50): 11600 nM
IC50 (IL15-IL15 receptor [2]): 9110 nM
IC50 [3]: 14100 nM
Kd (Interleukin-15): 48400 nM
Kd (Interleukin-2): 10500 nM

CC(C)COc1ccc(NC(=O)CSc2nnc(Cc3nn(C)c(=O)c4ccccc34)n2C)cc1
IC50 ([1]; Homo sapiens, read-out: IC50): 30000 nM

COc1ccc(NC(=O)CCCCCCCSc2nnc(Cc3nn(C)c(=O)c4ccccc34)n2C)c(OC)c1
IC50 ([1]; Homo sapiens, read-out: IC50): 900 nM
IC50 (IL15-IL15 receptor [2]): 205 nM
IC50 [3]: 162 nM
Kd (Interleukin-15): 19600 nM
Kd (Interleukin-2): 27600 nM

CCOC(=O)c1ccccc1NC(=O)CSc1nnc(Cc2nn(C)c(=O)c3ccccc23)n1C
IC50 ([1]; Homo sapiens, read-out: IC50): 30000 nM

Cn1c(Cc2nn(C)c(=O)c3ccccc23)nnc1SCCCCCCCC(=O)NC12CC3CC(CC(C3)C1)C2
IC50 ([1]; Homo sapiens, read-out: IC50): 1800 nM
IC50 (IL15-IL15 receptor [2]): 210 nM
IC50 [3]: 152 nM
Kd (Interleukin-15): 78000 nM

Cn1c(Cc2nn(C)c(=O)c3ccccc23)nnc1SCCCCCCCCCCC(=O)Nc1cccc2ccccc12
IC50 ([1]; Homo sapiens, read-out: IC50): 8500 nM

Cn1c(Cc2nn(C)c(=O)c3ccccc23)nnc1SCCCCCCCC(=O)Nc1ccc(O)cc1O
IC50 ([1]; Homo sapiens, read-out: IC50): 21000 nM

Cn1c(Cc2nn(C)c(=O)c3ccccc23)nnc1SCCCCCCCC(=O)Nc1ccc(F)cc1F
IC50 ([1]; Homo sapiens, read-out: IC50): 1000 nM
IC50 (IL15-IL15 receptor [2]): 110 nM
IC50 [3]: 76 nM

Cn1c(Cc2nn(C)c(=O)c3ccccc23)nnc1SCC(=O)Nc1ccccc1C(=O)O
IC50 (IL15-IL15 receptor [4]): Not Active
IC50 [1]: Not Active

Cn1nc(Cc2nnc(SCCCCCCCCCCC(=O)Nc3ccc(Cl)cc3Cl)o2)c2ccccc2c1=O
IC50 ([1]; Homo sapiens, read-out: IC50): 7500 nM

CCOC(=O)c1cccc(NC(=O)CSc2nnc(Cc3nn(C)c(=O)c4ccccc34)n2C)c1
IC50 (IL15-IL15 receptor [4]): Not Active
IC50 [1]: Not Active

Cn1c(Cc2nn(C)c(=O)c3ccccc23)nnc1SCCCCCCCC(=O)Nc1cccc2ccccc12
IC50 ([1]; Homo sapiens, read-out: IC50): 1900 nM

Cn1c(Cc2nn(C)c(=O)c3ccccc23)nnc1SCCCC(=O)Nc1ccc(Cl)cc1Cl
IC50 ([1]; Homo sapiens, read-out: IC50): 11200 nM

COc1ccc(NC(=O)CCCCCCCSc2nnc(Cc3nn(C)c(=O)c4ccccc34)n2C)c(O)c1
IC50 ([1]; Homo sapiens, read-out: IC50): 1000 nM
IC50 (IL15-IL15 receptor [2]): 360 nM
IC50 [3]: 226 nM
Kd (Interleukin-15): 21200 nM
Kd (Interleukin-2): 12500 nM

Cn1c(Cc2nn(C)c(=O)c3ccccc23)nnc1SCCCCCCCC(=O)Nc1ccc(O)cc1
IC50 ([1]; Homo sapiens, read-out: IC50): > 30000 nM

Cn1c(Cc2nn(C)c(=O)c3ccccc23)nnc1SCC(=O)NC12CC3CC(CC(C3)C1)C2
IC50 (IL15-IL15 receptor [4]): Not Active
IC50 [1]: Not Active
IC50 (IL15-IL15 receptor [2]): > 30000 nM
IC50 [3]: > 30000 nM

Cn1c(Cc2nn(C)c(=O)c3ccccc23)nnc1SCCCCCCCC(=O)Nc1ccc(I)cc1
IC50 ([1]; Homo sapiens, read-out: IC50): 800 nM

Cn1c(Cc2nn(C)c(=O)c3ccccc23)nnc1SCCCCCCCCCCCCCCCC(=O)Nc1ccc(Cl)cc1Cl
IC50 ([1]; Homo sapiens, read-out: IC50): 4600 nM

Cn1c(Cc2nn(C)c(=O)c3ccccc23)nnc1SCCCCCCCC(=O)Nc1ccc(Br)cc1Br
IC50 ([1]; Homo sapiens, read-out: IC50): 1300 nM
IC50 (IL15-IL15 receptor [2]): 92 nM
IC50 [3]: 83 nM
Kd (Interleukin-15): 11600 nM
Kd (Interleukin-2): 10000 nM

Cn1c(Cc2nn(C)c(=O)c3ccccc23)nnc1SCCCCCCCC(=O)Nc1ccc(N=[N+]=[N-])cc1
IC50 ([1]; Homo sapiens, read-out: IC50): 1100 nM
IC50 (IL15-IL15 receptor [2]): 100 nM
IC50 [3]: 73 nM
Kd (Interleukin-15): 42400 nM

Cn1nc(Cc2nnc(SCCCCCCCC(=O)Nc3ccc(Cl)cc3Cl)o2)c2ccccc2c1=O
IC50 ([1]; Homo sapiens, read-out: IC50): 800 nM

Cn1c(Cc2nn(C)c(=O)c3ccccc23)nnc1SCC(=O)Nc1cccc(C(=O)O)c1
IC50 (IL15-IL15 receptor [4]): Not Active
IC50 [1]: Not Active

Cn1c(Cc2nn(C)c(=O)c3ccccc23)nnc1SCCCCCCCCCCC(=O)NC12CC3CC(CC(C3)C1)C2
IC50 ([1]; Homo sapiens, read-out: IC50): 4900 nM
IC50 (IL15-IL15 receptor [2]): 124 nM
IC50 [3]: 59 nM
Kd (Interleukin-15): 16000 nM

COc1ccc(NC(=O)CSc2nnc(Cc3nn(C)c(=O)c4ccccc34)n2C)cc1
IC50 (IL15-IL15 receptor [4]): Not Active
IC50 [1]: Not Active

Cn1c(Cc2nn(C)c(=O)c3ccccc23)nnc1S(=O)(=O)CCCCCCCC(=O)Nc1ccc(Br)cc1Br
IC50 ([1]; Homo sapiens, read-out: IC50): 1600 nM

COc1ccc(NC(=O)CCCCCCCSc2nnc(Cc3nn(C)c(=O)c4ccccc34)n2C)cc1
IC50 ([1]; Homo sapiens, read-out: IC50): 3200 nM
IC50 (IL15-IL15 receptor [2]): 201 nM
IC50 [3]: 204 nM
Kd (Interleukin-15): 26000 nM

CC(C)Oc1ccc(NC(=O)CSc2nnc(Cc3nn(C)c(=O)c4ccccc34)n2C)cc1
IC50 ([1]; Homo sapiens, read-out: IC50): > 30000 nM

Cn1c(Cc2nn(C)c(=O)c3ccccc23)nnc1SCC(=O)Nc1ccc(O)cc1
IC50 (IL15-IL15 receptor [4]): Not Active
IC50 [1]: Not Active

CC(C)Oc1ccc(NC(=O)CCCCCCCSc2nnc(Cc3nn(C)c(=O)c4ccccc34)n2C)cc1
IC50 ([1]; Homo sapiens, read-out: IC50): 600 nM
IC50 (IL15-IL15 receptor [2]): 93 nM
IC50 [3]: 89 nM
Kd (Interleukin-15): 20900 nM

Cn1c(Cc2nn(C)c(=O)c3ccccc23)nnc1SCCCCCCCCCCC(=O)Nc1ccc(Cl)cc1Cl
IC50 ([1]; Homo sapiens, read-out: IC50): 4400 nM
IC50 (IL15-IL15 receptor [2]): 142 nM
IC50 [3]: 159 nM

Cn1c(Cc2nn(C)c(=O)c3ccccc23)nnc1SCCCCCCCC(=O)Nc1ccccc1O
IC50 ([1]; Homo sapiens, read-out: IC50): 23000 nM

CCCCCCCCCCSc1nnc(Cc2nn(C)c(=O)c3ccccc23)n1C
IC50 ([1]; Homo sapiens, read-out: IC50): 10000 nM

CCCOc1ccc(NC(=O)CCCCCCCSc2nnc(Cc3nn(C)c(=O)c4ccccc34)n2C)cc1
IC50 ([1]; Homo sapiens, read-out: IC50): 900 nM
IC50 (IL15-IL15 receptor [2]): 40 nM
IC50 [3]: 53 nM
Kd (Interleukin-15): 19000 nM

CCCOc1ccc(NC(=O)CSc2nnc(Cc3nn(C)c(=O)c4ccccc34)n2C)cc1
IC50 ([1]; Homo sapiens, read-out: IC50): > 30000 nM

Cn1c(Cc2nn(C)c(=O)c3ccccc23)nnc1SCC(=O)Nc1ccc(I)cc1
IC50 (IL15-IL15 receptor [4]): Not Active
IC50 [1]: Not Active

Cn1c(Cc2nn(C)c(=O)c3ccccc23)nnc1SCCCCCC(=O)Nc1ccc(Cl)cc1Cl
IC50 ([1]; Homo sapiens, read-out: IC50): 9800 nM

Cn1c(Cc2nn(C)c(=O)c3ccccc23)nnc1SCCCCCCCC(=O)Nc1ccc(Cl)cc1Cl
IC50 ([1]; Homo sapiens, read-out: IC50): 1100 nM
IC50 (IL15-IL15 receptor [2]): 153 nM
IC50 [3]: 160 nM
Kd (Interleukin-15): 19100 nM
Kd (Interleukin-2): 8000 nM

Cn1c(Cc2nn(C)c(=O)c3ccccc23)nnc1SCc1cn(C23CC4CC(CC(C4)C2)C3)nn1
IC50 ([1]; Homo sapiens, read-out: IC50): 30000 nM
